Reference: ChEMBL document CHEMBL1671700, “Structure-activity analysis of vinylogous urea inhibitors of human immunodeficiency virus-encoded ribonuclease H” (Antimicrob Agents Chemother, 2010)
Calls of active or inactive are those of the source. No cut-off for these calls is given here.

How the values were obtained:
[1] = target: T1, Human immunodeficiency virus type 1 reverse transcriptase (Human immunodeficiency virus 1, UniProt Q72547); assay: Inhibition of RNase H activity of HIV-1 HXB2 reverse transcriptase p66/p51 after 10 mins by fluorescence spectrophotometry
Outline: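 His-p66/His-p51 RT from HIV-1 HXB2, 250 ng, with 250 nM 18-nt 3′-fluorescein RNA annealed to 5′-dabsyl DNA. Hydrolysis started by adding hybrid. 37°C, fluorescence (ex 475/em 520 nm) read every minute for 10 min. Percent inhibition from initial rates, plotted against log concentration. Triplicate.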

[2] = test system: Human immunodeficiency virus 1; assay: Antiviral activity against HIV-1 isolate RF infected in human CEM-SS cells assessed as inhibition of virus induced cytopathic effect by XTT assay; format: functional, organism-based; settings: Human immunodeficiency virus 1, isolate RF
Outline: (§1)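 HIV-1 RF isolate in human T-cell line CEM-SS; XTT-based cell viability read-out following Weislow et al.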

[3] = Cytotoxicity against human CEM-SS cells by XTT assay; format: cell-based; outline: as §1
[4] = target: Human immunodeficiency virus type 1 reverse transcriptase (Human immunodeficiency virus 1) (UniProt Q72547); assay: Inhibition of RNase H activity of HIV-1 HXB2 reverse transcriptase p66/p51 preincubated with compound and RNA-DNA hybrid substrate followed by addition of magnesium ions
[5] = target: Human immunodeficiency virus type 1 reverse transcriptase (Human immunodeficiency virus 1) (UniProt Q72547); assay: Inhibition of RNase H activity of HIV-1 HXB2 reverse transcriptase p66/p51 pre-incubated with RNA-DNA hybrid followed by addition of compound and magnesium ions
[6] = target: Human immunodeficiency virus type 1 reverse transcriptase (Human immunodeficiency virus 1) (UniProt Q72547); assay: Binding affinity to HIV-1 HXB2 reverse transcriptase p66/p51 assessed as changes in enzyme orientation on polypurine tract-containing RNA-DNA hybrid by FRET assay
Outline: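 Single-molecule FRET. Substrate: 21-nt PPT:D2 RNA-DNA primer annealed at 1.2:1 to a biotinylated 50-nt DNA template. Cy5 acceptor near the template 3′ end; Cy3 donor on the RNase H C terminus of p66. His-p66/His-p51 RT is from the HXB2 isolate. Inhibitor was added at 10 μM final.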

[7] = target: Human immunodeficiency virus type 1 reverse transcriptase (Human immunodeficiency virus 1) (UniProt Q72547); assay: Binding affinity to HIV-1 HXB2 reverse transcriptase p66/p51 at increased temperature by Van't Hoff analysis
Outline: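 His-p66/His-p51 RT (4 nM) and RNA-DNA hybrid (250 nM) were run at 20, 25, 30 and 35°C. The reaction was started with substrate, incubated 30 min and quenched with EDTA. Product fluorescence was read, with quadruplicate dose-response curves at each temperature. Ki was fitted as v_i/v_o = 1/[1 + ([I]/Ki)], simple nontight-binding inhibition.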

Reverse transcriptase = Reverse transcriptase (Human immunodeficiency virus 2, UniProt Q06347); assay: Inhibition of RNase H activity of HIV-2 reverse transcriptase
[8] = target: T1, Human immunodeficiency virus type 1 reverse transcriptase; assay: Inhibition of RNase H activity of HIV-1 reverse transcriptase
Outline: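 Recombinant His-p66/His-p51 RT (HXB2) was mixed with inhibitor in DMSO, then the reaction was started with 18-bp hybrid (3′-fluorescein RNA/5′-dabsyl DNA). Run at 37°C for 10 min, read ex 475/em 520 nm every minute. IC50 from initial-rate % inhibition vs log[inhibitor], triplicate.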

[9] = target: Human immunodeficiency virus type 1 reverse transcriptase (Human immunodeficiency virus 1) (UniProt Q72547); assay: Inhibition of DNA-dependent DNA polymerase activity of HIV1 HXB2 reverse transcriptase p66/p51at 50 uM after 10 mins by fluorescence spectrophotometry

Chain of Reverse transcriptase (Q06347 whole entry): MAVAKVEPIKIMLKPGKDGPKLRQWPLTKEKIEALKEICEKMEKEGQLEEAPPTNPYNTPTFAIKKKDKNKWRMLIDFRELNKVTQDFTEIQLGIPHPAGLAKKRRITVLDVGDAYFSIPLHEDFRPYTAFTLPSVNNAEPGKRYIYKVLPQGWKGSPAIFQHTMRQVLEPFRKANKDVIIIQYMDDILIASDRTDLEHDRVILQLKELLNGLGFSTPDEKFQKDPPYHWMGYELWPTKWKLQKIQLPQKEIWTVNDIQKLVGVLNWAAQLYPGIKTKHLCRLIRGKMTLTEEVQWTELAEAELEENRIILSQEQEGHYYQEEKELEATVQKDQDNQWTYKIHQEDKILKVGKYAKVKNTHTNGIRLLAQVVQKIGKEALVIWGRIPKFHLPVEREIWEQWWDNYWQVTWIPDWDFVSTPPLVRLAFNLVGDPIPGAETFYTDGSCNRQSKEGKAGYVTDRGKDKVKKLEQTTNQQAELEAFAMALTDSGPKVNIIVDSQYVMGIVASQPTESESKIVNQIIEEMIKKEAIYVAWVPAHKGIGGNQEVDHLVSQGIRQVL

SMILES: Cc1sc(NC(=O)c2ccco2)c(C(N)=O)c1C
- IC50 [1]: 3.4 µM

SMILES: Cc1sc(NC(=O)c2ccc3c(c2)OCO3)c(C(N)=O)c1C
- IC50 [2]: 19 µM
- IC50 [1]: 5.1 µM
- CC50 [3]: 38 µM

SMILES: Cc1sc(NC(=O)c2ccc(Br)o2)c(C(N)=O)c1C
- IC50 [1]: 1.7 µM

SMILES: Cc1onc(-c2ccccc2)c1C(=O)Nc1sc(C)c(C)c1C(N)=O
- IC50 [1]: 2.9 µM

SMILES: NC(=O)c1c(N)sc2c1CCCCC2
- inhibition [4]: Active
- inhibition [5]: inactive
- Activity [6]: Active
- IC50 [2]: 4.3 µM
- Activity [7]: inactive
- CC50 [3]: 19.9 µM

SMILES: Cc1sc2nc(-c3ccccc3)[nH]c(=O)c2c1C
- IC50 [1]: > 100 µM

SMILES: CC(C)c1ccc(O)c(=O)c(O)c1 [BETA-THUJAPLICINOL]
- IC50 (Reverse transcriptase): 250 nM
- Activity [7]: inactive
- IC50 [8]: 250 nM

SMILES: Cc1ccc(NC(=O)c2c(NC(=O)c3ccccc3F)sc3c2CCCCC3)cc1
- IC50 [1]: > 500 µM

SMILES: Cc1sc(NC(=O)C2CCCO2)c(C(N)=O)c1C (centres undefined)
- IC50 [1]: 27.3 µM

SMILES: NC(=O)c1ccsc1N
- IC50 [1]: > 500 µM

SMILES: Cc1sc(NC(=O)C2CC3CCC2C3)c(C(N)=O)c1C (centres undefined)
- IC50 [1]: 21 µM

SMILES: CCOc1ccc(NC(=O)c2c(NC(=O)c3ccccc3)sc3c2CCCCC3)cc1
- IC50 [1]: > 500 µM

SMILES: COc1ccccc1NC(=O)c1c(NC(=O)Cc2ccccc2)sc2c1CCCCC2
- IC50 [2]: 54 µM
- IC50 [1]: > 500 µM
- CC50 [3]: 141 µM

SMILES: COc1ccc(-c2nc3sc(C)c(C)c3c(=O)[nH]2)cc1
- IC50 [1]: > 100 µM

SMILES: NC(=O)c1c(N)sc2c1CCCC2
- IC50 [1]: 14 µM

SMILES: Cc1sc(N)c(C(N)=O)c1C
- IC50 [1]: > 500 µM

SMILES: Cc1ccc(C(=O)Nc2sc(C)c(C)c2C(N)=O)cc1
- IC50 [1]: 2.8 µM

SMILES: NC(=O)c1c(N)sc2c1CCCCCC2
- IC50 [1]: > 500 µM

SMILES: Cc1sc(NC(=O)c2cccc([N+](=O)[O-])c2)c(C(N)=O)c1C
- Activity [6]: Active
- IC50 [1]: 1.3 µM

SMILES: NC(=O)c1c(N)sc2c1CCC2
- IC50 [1]: > 500 µM

SMILES: CCOc1ccc(NC(=O)c2c(NC(=O)c3ccco3)sc3c2CCCCC3)cc1
- IC50 [1]: 4.2 µM

SMILES: NC(=O)c1c(NC(=O)COc2ccccc2)sc2c1CCCCC2
- IC50 [1]: 6.9 µM

SMILES: O=C(Nc1sc2c(c1C(=O)Nc1cccc3ccccc13)CCCCC2)c1ccccc1F
- IC50 [1]: > 500 µM

SMILES: Cc1sc2nc(-c3ccc([N+](=O)[O-])cc3)[nH]c(=O)c2c1C
- inhibition [9]: inactive
- Activity [6]: Active
- IC50 [1]: 0.85 µM

SMILES: Cc1cc(Cl)ccc1CCC(=O)Nc1sc(C)c(C)c1C(N)=O
- IC50 [1]: > 500 µM
